In brackets after ≈: the same amount, converted by molar mass.
How the values were obtained:
[1] = Inhibition of Phosphatidylinositol 3-kinase from bovine brain; design: species or system Bos taurus
Outline: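 Purified bovine brain PI 3-kinase with phosphatidylinositol as substrate. Lipid products extracted and separated by TLC with autoradiography. PI-3-P spots scraped and counted by liquid scintillation.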

CCRF-CEM = assay: Cytotoxicity in rapidly proliferating CCRF-CEM cell lines after 72 hr exposure; type: functional, Homo sapiens

Compound | IC50 [1] | CT50 (CCRF-CEM)
C=CC(=O)O[C@@H]1C[C@]2(C)C(=O)CC[C@H]2C2=C1[C@]1(C)c3c(coc3C2=O)C(=O)O[C@@H]1COC | 0.95 ng/mL (≈ 2.16 nM) | 0.4 µg/mL
COC[C@H]1OC(=O)c2coc3c2[C@@]1(C)C1=C(C3=O)[C@@H]2CCC(=O)[C@@]2(C)C[C@H]1OC(=O)CCl | 1.3 ng/mL (≈ 2.81 nM) | 0.7 µg/mL
CCC(=O)O[C@@H]1C[C@]2(C)C(=O)CC[C@H]2C2=C1[C@]1(C)c3c(coc3C2=O)C(=O)O[C@@H]1COC | 0.6 ng/mL (≈ 1.36 nM) | 0.2 µg/mL
CCCCC(=O)O[C@@H]1C[C@]2(C)C(=O)CC[C@H]2C2=C1[C@]1(C)c3c(coc3C2=O)C(=O)O[C@@H]1COC | 1.2 ng/mL (≈ 2.55 nM) | 0.8 µg/mL
CCC(=O)O[C@@H]1C[C@]2(C)C(OC(C)=O)CC[C@H]2C2=C1[C@]1(C)c3c(coc3C2=O)C(=O)O[C@@H]1COC (some centres undefined) | 56.5 ng/mL (≈ 116 nM) | 3.1 µg/mL
COC[C@H]1OC(=O)c2coc3c2[C@@]1(C)C1=C(C3=O)[C@@H]2CCC(=O)[C@@]2(C)C[C@H]1OC(=O)Cc1ccccc1 | 1.53 ng/mL (≈ 3.03 nM) | 1 µg/mL
COC[C@H]1OC(=O)c2coc3c2[C@@]1(C)C1=C(C3=O)[C@@H]2CCC(=O)[C@@]2(C)C[C@H]1O | 10 ng/mL (≈ 25.9 nM) | 2 µg/mL
CCCC(=O)O[C@@H]1C[C@]2(C)C(=O)CC[C@H]2C2=C1[C@]1(C)c3c(coc3C2=O)C(=O)O[C@@H]1COC | 0.4 ng/mL (≈ 0.876 nM) | 0.3 µg/mL
COC[C@H]1OC(=O)c2coc3c2[C@@]1(C)C1=C(C3=O)[C@@H]2CCC(=O)[C@@]2(C)CC1=O | 1.6 ng/mL (≈ 4.16 nM) | 2.8 µg/mL
COC[C@H]1OC(=O)c2coc3c2[C@@]1(C)C1=C(C3=O)[C@@H]2CCC(=O)[C@@]2(C)C[C@H]1OC(=O)CC(C)C | 1.16 ng/mL (≈ 2.47 nM) | 0.6 µg/mL
CCC(=O)O[C@@H]1C[C@]2(C)C(O)CC[C@H]2C2=C1[C@]1(C)c3c(coc3C2=O)C(=O)O[C@@H]1COC (some centres undefined) | 0.38 ng/mL (≈ 0.855 nM) | 0.2 µg/mL
COC[C@H]1OC(=O)c2coc3c2[C@@]1(C)C1=C(C3=O)[C@@H]2CCC(=O)[C@@]2(C)C[C@H]1OC(C)=O [WORTMANNIN] | 1.8 ng/mL (≈ 4.2 nM) | 0.9 µg/mL

From ChEMBL document CHEMBL1129056, “Synthesis and in vitro evaluation of new wortmannin esters: potent inhibitors of phosphatidylinositol 3-kinase” (J Med Chem, 1996)
